The results in this text go back to PubChem BioAssay.

Each structure is given as a SMILES string. Active and inactive are the calls of the source.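 The calls were made as follows, unless noted: active = viability at or under a set limit in both replicates, limit being median viability minus 3 SD (cut at about 48% in these data, passing the limit was not always enough); inconclusive = at or under the limit in just one replicate; inactive = at or above the limit in both replicates.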

A word on the viability: it is a read-out of living cells in per cent, often relative to untreated cells. For orientation: inhibition means the change of the read-out against control, counted positive when it falls.

The nature of experiment [1]: Her2 expression decrease, cell viability multiplex – SKBR3 breast tumor cells, AlphaScreen, ATP viability, primary screen (AID 461;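 active = Her2 level under about 52% in both replicate screens, with viability over 70% of control, limit read from the data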;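 as to Her2 level: lower value means less Her2 protein in the cells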;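 as to viability: percent of carrier control wells set as 100% viability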). Particulars: SKBR3 Her2 protein level, 18-24 h, measured here: SKBR3 viability, ATP luminescence, at 10 µM.
For experiment [2], the target named is Receptor tyrosine-protein kinase erbB-2 (Homo sapiens) (UniProt P04626). The experiment is described as above. The conditions noted are these: 18-24 h, at 10 µM, stronger effect = lower value.
Experiment [3] can be described thus: reduced viability of SK-BR-3 breast cancer cells – cell-based, 24 h, human, pilot screen (AID 572;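 active = viability at or below 10% of carrier control in both of two separate runs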;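 also: compound exposure lasted between 18 and 24 h rather than exactly 24 h; 100% = carrier-treated control wells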). Particulars: SK-BR-3 viability, CellTiter-Glo luminescence, at 10 µM, stronger effect = lower value. For orientation: ATP-based viability assays read luminescence as a measure of living cells.
A short description of experiment [4]: HUVEC growth inhibition – cell-based, human, primary screen (AID 575;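 active = viability at or below 30% in both replicate assays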;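 also: 100% = median of untreated cell wells with 0.1% DMSO on each plate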). The conditions noted are these: HUVEC proliferation, CellTiter-Glo luminescence, 72 h; at 10 µM; stronger effect = lower value. The method in brief: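 system = HUVEC primary cells | amount = 1250 cells/well | buffer or medium = supplemented EBM, 2% fetal bovine serum | dosing = single-point 10 µM, DMSO 0.1% final | times = 72 h compound incubation | detection = CTG luminescence | read-out = % viability relative to median vehicle-well signal on each plate | control set = vehicle and MePR control wells | format = collagen-coated 384-well format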

Experiment [5] can be described thus: H69AR cell proliferation blockers – human, duplicate replicates, primary screen (AID 580).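 Also: 100% = mean luminescence of untreated wells and 0% = no signal.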 The conditions noted are these: H69AR lung tumor cells viability, ATP luminescence, 72 h; at 10 µM; stronger effect = lower value.
Experiment [6] can be described thus: MRP1 drug-resistance reversers in H69AR cells – cell-based, doxorubicin co-treatment, pilot screen (AID 601;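 active = viability loss from added drug above about 55%, and viability with drug at most 40%, in both replicates, limit read from the data, passing the limit was not always enough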). The conditions noted are these: CellTiter-Glo, 72 h, at 10 µM; for differential viability (reversal): stronger effect = higher value.
A short description of experiment [7]: yeast transport mutant growth inhibition pilot in 384-well plates, post-Golgi transport modulator project (AID 636; in the data active = inhibition above about 31%). The conditions noted are these: absorbance 615 nm, about 18 h, stronger effect = higher value.
The nature of experiment [8]: growth suppression of yeast trafficking mutant, preliminary HTS, modulators of trafficking downstream of Golgi apparatus project, 1536-format plate, OD 615 nm (AID 637; in the data active = inhibition above about 30%). Particulars: yeast transport mutant growth, absorbance 615 nm, 18 h; stronger effect = higher value.
Where [9] appears, read: H69AR cells + 2 uM doxorubicin, measured here: viability with 2 uM doxorubicin, stronger effect = lower value.
[10] abbreviates: H69AR cells, compound alone cytotoxicity.

Chain of Receptor tyrosine-protein kinase erbB-2 (Homo sapiens) (P04626 whole entry, looked up): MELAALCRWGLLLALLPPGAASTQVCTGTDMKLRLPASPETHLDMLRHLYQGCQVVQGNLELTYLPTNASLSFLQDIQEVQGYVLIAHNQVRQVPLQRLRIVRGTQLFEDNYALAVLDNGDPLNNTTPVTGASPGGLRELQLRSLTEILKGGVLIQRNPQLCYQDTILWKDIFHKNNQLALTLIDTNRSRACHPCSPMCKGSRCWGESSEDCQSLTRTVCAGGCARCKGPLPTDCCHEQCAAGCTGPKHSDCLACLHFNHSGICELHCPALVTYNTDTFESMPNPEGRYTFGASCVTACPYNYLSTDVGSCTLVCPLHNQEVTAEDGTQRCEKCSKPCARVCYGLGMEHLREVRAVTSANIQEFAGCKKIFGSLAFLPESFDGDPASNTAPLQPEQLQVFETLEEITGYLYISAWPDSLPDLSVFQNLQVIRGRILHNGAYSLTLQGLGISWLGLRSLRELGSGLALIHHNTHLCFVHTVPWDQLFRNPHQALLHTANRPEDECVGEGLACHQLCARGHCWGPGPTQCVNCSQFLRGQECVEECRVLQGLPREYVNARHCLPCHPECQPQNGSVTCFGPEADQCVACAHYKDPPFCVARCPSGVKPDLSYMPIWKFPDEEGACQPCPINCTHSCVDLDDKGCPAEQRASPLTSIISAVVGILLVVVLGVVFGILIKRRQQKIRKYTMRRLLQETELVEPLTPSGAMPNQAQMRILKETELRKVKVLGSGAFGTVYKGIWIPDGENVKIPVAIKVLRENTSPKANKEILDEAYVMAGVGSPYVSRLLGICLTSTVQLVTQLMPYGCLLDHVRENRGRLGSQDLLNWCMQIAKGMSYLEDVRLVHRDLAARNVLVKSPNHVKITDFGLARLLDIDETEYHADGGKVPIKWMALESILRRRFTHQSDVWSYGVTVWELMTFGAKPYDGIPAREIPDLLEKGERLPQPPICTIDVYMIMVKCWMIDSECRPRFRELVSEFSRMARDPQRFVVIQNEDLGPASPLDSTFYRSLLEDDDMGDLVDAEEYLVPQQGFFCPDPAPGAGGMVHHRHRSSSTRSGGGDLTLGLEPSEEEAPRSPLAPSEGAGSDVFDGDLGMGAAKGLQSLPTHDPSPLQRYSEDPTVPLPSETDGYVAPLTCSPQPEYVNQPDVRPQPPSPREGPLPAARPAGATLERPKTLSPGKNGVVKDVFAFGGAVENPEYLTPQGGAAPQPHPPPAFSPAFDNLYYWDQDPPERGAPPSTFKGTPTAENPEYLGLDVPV

For the compound `COc1ccc(CC(NC(C)=O)C(=O)NC2CCN(C(=O)Nc3ccc(C#N)cc3)CC2)cc1OC` (stereo not given), the viability in experiment [1] is 93%; in experiment [3], 93% (inactive); in experiment [4], 117% (inactive); in experiment [5] it was 94.2% (inactive); in experiment [6] (setting [9]), 97.3%; in experiment [6] (setting [10]), 94.2%. Further, the Her2 level in experiment [2] is 91.5% (inactive). For the same compound, the differential viability (reversal) in experiment [6] (H69AR cells + 2 uM doxorubicin) is -3.13% (inactive). Moreover, the inhibition was -4.13% (inactive) in experiment [7] and 2.79% (inactive) in experiment [8].
As for `Cn1c(=O)c2c(nc(NCc3ccccc3)n2CCCc2ccccc2)n(C)c1=O`, the viability in experiment [1] was 84%; in experiment [3] it was 84% (inactive); in experiment [4], 69.5% (inactive); in experiment [5], 83.4% (inactive); in experiment [6] (setting [9]), 93.2%; in experiment [6] (setting [10]), 83.4%. Also, in experiment [2], the Her2 level is 88% (inactive). For the same compound, the differential viability (reversal) in experiment [6] (H69AR cells + 2 uM doxorubicin) was -9.82% (inactive). Also, the inhibition in experiment [7] was -0.81% (inactive); in experiment [8], -3.11% (inactive).
On to `COCCNC(=O)c1c(N)n(CCC2=CCCCC2)c2nc3ccccc3nc12`, for which the viability was 102% in experiment [1]; 102% (inactive) in experiment [3]; 78.3% (inactive) in experiment [4]; 89% (inactive) in experiment [5]; 78.2% in experiment [6] (setting [9]); 89% in experiment [6] (setting [10]). In experiment [2], the Her2 level was 92% (inactive). Also, in experiment [6] (H69AR cells + 2 uM doxorubicin), the differential viability (reversal) is 10.8% (inactive). Further, the inhibition in experiment [7] was -6.03% (inactive); in experiment [8], -2.38% (inactive).
`CCN(CC)S(=O)(=O)c1ccc(C(=O)Oc2ccc3c(c2)OCO3)cc1`: the viability is 101% in experiment [1]; 101% (inactive) in experiment [3]; 86.6% (inactive) in experiment [4]; 90.5% (inactive) in experiment [5]; 86.1% in experiment [6] (setting [9]); 90.5% in experiment [6] (setting [10]). In addition, the Her2 level in experiment [2] is 84% (inactive). The differential viability (reversal) in experiment [6] (H69AR cells + 2 uM doxorubicin) is 4.36% (inactive). Moreover, the inhibition in experiment [7] is -5.53% (inactive); in experiment [8], -4.13% (inactive).
As to `C/C=C(\C)c1nnc(NC(=O)C(C)C)s1`, the viability is 92.5% in experiment [1]; 92.5% (inactive) in experiment [3]; 101% (inactive) in experiment [4]; 98.7% (inactive) in experiment [5]; 89.2% in experiment [6] (setting [9]); 98.7% in experiment [6] (setting [10]). Besides, the Her2 level in experiment [2] was 82.5% (inactive). Further, the differential viability (reversal) in experiment [6] (H69AR cells + 2 uM doxorubicin) was 9.51% (inactive). In addition, the results for the inhibition in experiment [7] and in experiment [8] were -4.05% (inactive) and 2.79% (inactive), respectively.
On to `CC(C)COC(=O)C1[C@H]2C(=O)N(Cc3cccs3)C[C@]23C=C[C@H]1O3` (stereo not given in full), for which the viability in experiment [1] was 102%; in experiment [3], 102% (inactive); in experiment [4], 110% (inactive); in experiment [5], 91.1% (inactive); in experiment [6] (setting [9]), 89.8%; in experiment [6] (setting [10]), 91.1%. The Her2 level in experiment [2] is 109% (inactive). Further, the differential viability (reversal) in experiment [6] (H69AR cells + 2 uM doxorubicin) was 1.3% (inactive). For the same compound, the figures for the inhibition in experiment [7] and in experiment [8] were -4.29% (inactive) and -2.33% (inactive), respectively.
As for `CCCOc1cccc(C2/C(=C(/O)c3ccccc3)C(=O)C(=O)N2CCN(C)C)c1` (stereo not given), the viability in experiment [1] is 108%; in experiment [3], 108% (inactive); in experiment [4], 99.5% (inactive); in experiment [5], 91.6% (inactive); in experiment [6] (setting [9]), 89.1%; in experiment [6] (setting [10]), 91.6%. The Her2 level in experiment [2] was 93% (inactive). The differential viability (reversal) in experiment [6] (H69AR cells + 2 uM doxorubicin) was 2.56% (inactive). Moreover, the inhibition was -6.62% (inactive) in experiment [7] and 1.75% (inactive) in experiment [8].
As for `CC1=C(n2nnc3ccccc32)C(c2ccccc2)C(C#N)=C(N)O1` (stereo not given), the viability in experiment [1] was 72%; in experiment [3] it was 72% (inactive); in experiment [4], 82.8% (inactive); in experiment [5] it was 83.8% (inactive); in experiment [6] (setting [9]), 81.9%; in experiment [6] (setting [10]), 83.8%. The Her2 level in experiment [2] was 73% (inactive). Also, the differential viability (reversal) in experiment [6] (H69AR cells + 2 uM doxorubicin) was 1.96% (inactive). The inhibition in experiment [7] is -3.9% (inactive); in experiment [8], -4.1% (inactive).
As to `Cc1nc(NCCNC(=O)c2ccco2)c2c(C)c(C)sc2n1`, the viability is 87.5% in experiment [1]; 87.5% (inactive) in experiment [3]; 97.9% (inactive) in experiment [4]; 86.5% (inactive) in experiment [5]; 84.3% in experiment [6] (setting [9]); 86.5% in experiment [6] (setting [10]). In addition, in experiment [2], the Her2 level is 81% (inactive). Besides, the differential viability (reversal) in experiment [6] (H69AR cells + 2 uM doxorubicin) was 2.2% (inactive). The inhibition in experiment [7] was -4.08% (inactive); in experiment [8], 0.91% (inactive).
For `CCN(CC)S(=O)(=O)c1cccc(-c2nnc(SCC(N)=O)n2CCc2ccccc2)c1`, the viability in experiment [1] was 102%; in experiment [3], 102% (inactive); in experiment [4] it was 91% (inactive); in experiment [5] it was 74.7% (inactive); in experiment [6] (setting [9]), 84%; in experiment [6] (setting [10]) it was 74.7%. Moreover, the Her2 level in experiment [2] is 108% (inactive). In experiment [6] (H69AR cells + 2 uM doxorubicin), the differential viability (reversal) was -9.28% (inactive). The inhibition in experiment [7] was -2.21% (inactive); in experiment [8] it was -6.35% (inactive).
For the compound `COc1ccc(-c2cc3nc(C)c(CCC(=O)NCc4ccco4)c(C)n3n2)c(OC)c1`, the viability is 103% in experiment [1]; 103% (inactive) in experiment [3]; 92.1% (inactive) in experiment [4]; 85.8% (inactive) in experiment [5]; 88.4% in experiment [6] (setting [9]); 85.8% in experiment [6] (setting [10]). The Her2 level in experiment [2] is 91% (inactive). Also, the differential viability (reversal) in experiment [6] (H69AR cells + 2 uM doxorubicin) was -2.58% (inactive). Moreover, the results for the inhibition in experiment [7] and in experiment [8] were 0.53% (inactive) and 6.91% (inactive), respectively.
`COc1ccc(C(=O)N2CCN(S(=O)(=O)c3cc(Cl)ccc3OC)CC2)cc1`: the viability in experiment [1] was 108%; in experiment [3], 108% (inactive); in experiment [4], 95.6% (inactive); in experiment [5], 103% (inactive); in experiment [6] (setting [9]), 102%; in experiment [6] (setting [10]), 103%. Also, in experiment [2], the Her2 level was 100% (inactive). In addition, in experiment [6] (H69AR cells + 2 uM doxorubicin), the differential viability (reversal) was 1.29% (inactive). In addition, the inhibition in experiment [7] was -2.37% (inactive); in experiment [8], 8.33% (inactive).
Turning to `Cc1cc(C)cc(NC(=O)C2CCCN(c3nccc(C)n3)C2)c1` (stereo not given), the viability in experiment [1] was 85%; in experiment [3] it was 85% (inactive); in experiment [4], 84% (inactive); in experiment [5], 104% (inactive); in experiment [6] (setting [9]) it was 91.1%; in experiment [6] (setting [10]), 104%. Moreover, the Her2 level in experiment [2] is 101% (inactive). The differential viability (reversal) in experiment [6] (H69AR cells + 2 uM doxorubicin) is 12.9% (inactive). The inhibition was 0.91% (inactive) in experiment [7] and -5.25% (inactive) in experiment [8].
Take `CCOC(=O)c1ccccc1NC(=O)CSc1nc2c(c(=O)n(C)c(=O)n2C)n1C`: the viability in experiment [1] is 100%; in experiment [3], 100% (inactive); in experiment [4], 101% (inactive); in experiment [5], 92.4% (inactive); in experiment [6] (setting [9]), 85.9%; in experiment [6] (setting [10]), 92.4%. For the same compound, the Her2 level in experiment [2] is 92% (inactive). In addition, the differential viability (reversal) in experiment [6] (H69AR cells + 2 uM doxorubicin) is 6.47% (inactive). Further, the inhibition in experiment [7] was -1.58% (inactive); in experiment [8], 0.16% (inactive).
